The results in this text go back to ChEMBL document CHEMBL1828627, “High-throughput-screening-based identification and structure-activity relationship characterization defined (S)-2-(1-aminoisobutyl)-1-(3-chlorobenzyl)benzimidazole as a highly antimycotic agent nontoxic to cell lines” (J Med Chem, 2011).

≈ marks a conversion by molar mass, not a printed value. Calls of active or inactive are those of the source.

Data set [1] in a line: Selectivity index of CC50 for human HeLa cells to IC50 for Candida albicans SC5314 infected in HeLa cells. In outline:
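Selectivity index calculated as CC50/IC50. CC50 is the half-maximal cytotoxic concentration in HeLa cells; IC50 is the half-maximal antimycotic concentration in the C. albicans–infected HeLa assay. Both come from 5-day fluorescein diacetate viability readouts.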

Data set [2] is described as follows: Cytotoxicity against human HeLa cells assessed as cell viability after 5 days by fluorescein diacetate assay. The format is cell-based.
For data set [3], the system named is Candida albicans. The experiment in a line: Antifungal activity against Candida albicans SC5314 infected in HeLa cells after 5 days by fluorescein diacetate assay. The class given is functional, organism-based. In outline: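 HeLa cells co-incubated with C. albicans and compound for 5 days. Dose–response from resynthesized compounds. Host-cell viability checked microscopically at 18 h, then quantified at day 5 by fluorescein diacetate conversion to a fluorophore by live cells. Wells also inspected visually for yeast growth. Controls: untreated uninfected HeLa (~100%) and untreated infected HeLa (~0%). IC50 derived from infected cells; CC50 as half-maximal cytotoxic concentration.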

Data set [4] has as its system Candida albicans. The experiment in a line: Antifungal activity against Candida albicans SC5314 infected in HeLa cells at 20 uM after 5 days by fluorescein diacetate assay. The class given is functional, organism-based. In outline:
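Primary HTS: HeLa cells co-incubated with C. albicans plus a single compound at ~20 μM for 5 days. Viability checked microscopically at 18 h and quantified at day 5 by fluorescein diacetate fluorescence. Wells also scanned visually for yeast growth. Hit criterion: >40% signal relative to the uninfected untreated HeLa (~100%) and infected untreated HeLa (~0%) controls.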

Data set [5] concerns Candida albicans. The experiment in a line: Antifungal activity against Candida albicans DSMZ 11949 by broth dilution method. The format is functional. In outline:
(§1)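 MICs by broth microdilution following CLSI M27-A3 for yeasts, with fluconazole as the reference antifungal. Panel covered type strains and clinical isolates of Candida spp. (21 strains). Reference control strains: C. albicans DSMZ 11949, C. glabrata ATCC 90030, C. parapsilosis 22019 and 90018, Issatchenkia orientalis ATCC 6258. MIC in μg/mL; averages given as geometric means.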

The subject of data set [6] is Nakaseomyces glabratus. Put plainly: Antifungal activity against Candida glabrata ATCC 90030 by broth dilution method. The class given is functional. In outline: as §1
Data set [7] concerns Candida parapsilosis. Put plainly: Antifungal activity against Candida parapsilosis 22019 by broth dilution method. The class given is functional. The note with it: Lodderomyces parapsilosis. In outline:
as §1

Data set [8] relates to Candida parapsilosis. The experiment in a line: Antifungal activity against Candida parapsilosis 90018 by broth dilution method. The format is functional. The settings on record: Lodderomyces parapsilosis. In outline:
as §1

The next data set relates to Pichia kudriavzevii. Put plainly: Antifungal activity against Issatchenkia orientalis ATCC 6258 by broth dilution method. The format is functional. In outline: as §1
Data set [9] relates to Nakaseomyces glabratus. Put plainly: Antifungal activity against Candida glabrata AN 8626 by broth dilution method. The class given is functional. In outline:
as §1

The subject of data set [10] is Nakaseomyces glabratus. The experiment in a line: Antifungal activity against Candida glabrata CG 7 by broth dilution method. The format is functional. In outline:
as §1

Data set [11] relates to Candida albicans. Put plainly: Antifungal activity against Candida albicans CA20 by broth dilution method. The format is functional. In outline: as §1
For data set [12], the system named is Candida albicans. Put plainly: Antifungal activity against Candida albicans CA21 by broth dilution method. The format is functional. In outline: as §1
For data set [13], the system named is Candida albicans. Put plainly: Antifungal activity against Candida albicans MY 2902/2008 by broth dilution method. The class given is functional. In outline:
as §1

Data set [14] deals with Candida albicans. The experiment in a line: Antifungal activity against Candida albicans SCS 71865 L by broth dilution method. The format is functional. In outline: as §1
In data set [15] the test system is Candida albicans. The experiment in a line: Antifungal activity against Candida albicans Jg 32570 by broth dilution method. The format is functional. In outline: as §1
Data set [16] has as its system Candida albicans. The experiment in a line: Antifungal activity against Candida albicans AM2001/2007 by broth dilution method. The format is functional. In outline: as §1
In data set [17] the test system is Candida albicans. Put plainly: Antifungal activity against Candida albicans AN 1699 by broth dilution method. The format is functional. In outline:
as §1

The test system of data set [18] is Candida albicans. The experiment in a line: Antifungal activity against Candida albicans AN 1994 by broth dilution method. The class given is functional. In outline:
as §1

For the next data set, the system named is Candida tropicalis. Put plainly: Antifungal activity against Candida tropicalis AN 1946 by broth dilution method. The class given is functional. In outline:
as §1

Data set [19] concerns Candida albicans. Put plainly: Antifungal activity against Candida albicans AN 562 by broth dilution method. The class given is functional. In outline: as §1
Data set [20] has as its system Candida albicans. Put plainly: Antifungal activity against Candida albicans VB 1723 by broth dilution method. The class given is functional. In outline:
as §1

The subject of data set [21] is Candida albicans. Put plainly: Antifungal activity against Candida albicans AN 3156 by broth dilution method. The class given is functional. In outline: as §1
For data set [22], the system named is Candida parapsilosis. The experiment in a line: Antifungal activity against Candida parapsilosis AN 5485 by broth dilution method. The note with it: Lodderomyces parapsilosis. The format is functional. In outline:
as §1

In data set [23] the test system is Candida parapsilosis. Put plainly: Antifungal activity against Candida parapsilosis AV 7675 by broth dilution method. The class given is functional. The settings on record: Lodderomyces parapsilosis. In outline: as §1
The mark [24] stands for this setting: Candida albicans, SC5314, HeLa, 120 h, read-out: IC50.

As for `CCC[C@H](N)c1nc2ccccc2n1Cc1cccc(C)c1`, the “Ratio CC50/IC50” value in data set [1] is 15. In addition, the CC50 at 120 h in data set [2] is 30 µM. Moreover, the IC50 in the data set on Candida albicans [3] (setting [24]) was determined as 2 µM. In addition, the inhibition entry in the data set on Candida albicans [4] is “inactive”.
As for `Cc1cccc(Cn2c([C@H](C)N)nc3ccccc32)c1`, the minimal inhibitory concentration (MIC) in the data set on Candida albicans [5] turned out to be 8 µg/mL (≈ 30.1 µM); in the data set on Nakaseomyces glabratus [6], 64 µg/mL (≈ 241 µM); in the data set on Candida parapsilosis [7] it was 128 µg/mL (≈ 482 µM); in the data set with Candida parapsilosis [8] it was 128 µg/mL (≈ 482 µM); in the data set with Pichia kudriavzevii it was 128 µg/mL (≈ 482 µM); in the data set on Nakaseomyces glabratus [9], 64 µg/mL (≈ 241 µM). Also, the minimum inhibitory concentration (MIC) in the data set on Nakaseomyces glabratus [10] worked out at 64 µg/mL (≈ 241 µM); with Candida albicans [11], 1 µg/mL (≈ 3.77 µM); against Candida albicans [12], 64 µg/mL (≈ 241 µM); in the data set on Candida albicans [13], 32 µg/mL (≈ 121 µM); with Candida albicans [14], 128 µg/mL (≈ 482 µM); in the data set with Candida albicans [15] it was 128 µg/mL (≈ 482 µM). For the same molecule, the MIC amounted to 64 µg/mL (≈ 241 µM) in the data set on Candida albicans [16]; 128 µg/mL (≈ 482 µM) in the data set with Candida albicans [17]; 128 µg/mL (≈ 482 µM) with Candida albicans [18]; 128 µg/mL (≈ 482 µM) against Candida tropicalis; 128 µg/mL (≈ 482 µM) against Candida albicans [19]; 128 µg/mL (≈ 482 µM) against Candida albicans [20]. The MIC with Candida albicans [21], against Candida parapsilosis [22] and against Candida parapsilosis [23] was 128 µg/mL (≈ 482 µM) throughout. Moreover, the inhibition entry with Candida albicans [4] was “inactive”.
Regarding `CC(C)[C@@H](N)c1nc2ccccc2n1Cc1cccc(Cl)c1`, in the data set on Candida albicans [3] (hela), the IC50 entry was “Not Active”.
Turning to `CCC[C@H](N)c1nc2ccccc2n1Cc1ccc(Cl)cc1`, the “Ratio CC50/IC50” value in data set [1] was 14. Also, in [2], the CC50 at 120 h came to 28 µM. Further, the IC50 with Candida albicans [3] (setting [24]) stood at 2 µM. Further, the inhibition result in the data set with Candida albicans [4] is “inactive”.
As for `CC(=O)N[C@H](c1nc2ccccc2n1Cc1cccc(Cl)c1)C(C)C`, the half-inhibitory concentration (IC50) result with Candida albicans [3] (hela) is recorded as “Not Active”.
Take `OC(Cn1cncn1)(Cn1cncn1)c1ccc(F)cc1F` [FLUCONAZOLE]: the MIC was 2 µg/mL (≈ 6.53 µM) in the data set with Candida albicans [5]; 0.125 µg/mL (≈ 0.408 µM) with Nakaseomyces glabratus [6]; 1 µg/mL (≈ 3.27 µM) against Candida parapsilosis [7]; 0.25 µg/mL (≈ 0.816 µM) in the data set on Candida parapsilosis [8]; 0.25 µg/mL (≈ 0.816 µM) with Pichia kudriavzevii; 4 µg/mL (≈ 13.1 µM) in the data set on Nakaseomyces glabratus [9]. Further, the MIC against Nakaseomyces glabratus [10] came out at 4 µg/mL (≈ 13.1 µM); against Candida albicans [11] it was 0.125 µg/mL (≈ 0.408 µM); against Candida albicans [12], 0.125 µg/mL (≈ 0.408 µM); against Candida albicans [13], 0.5 µg/mL (≈ 1.63 µM); with Candida albicans [14] it was 0.125 µg/mL (≈ 0.408 µM); against Candida albicans [15], 128 µg/mL (≈ 418 µM). Besides, the MIC was found to be 0.5 µg/mL (≈ 1.63 µM) against Candida albicans [16]; 8 µg/mL (≈ 26.1 µM) against Candida albicans [17]; 128 µg/mL (≈ 418 µM) in the data set with Candida albicans [18]; 128 µg/mL (≈ 418 µM) against Candida tropicalis; 1 µg/mL (≈ 3.27 µM) in the data set on Candida albicans [19]; 0.5 µg/mL (≈ 1.63 µM) in the data set on Candida albicans [20]. Further, the figures for the minimum inhibitory concentration (MIC) against Candida albicans [21], in the data set on Candida parapsilosis [22] and against Candida parapsilosis [23] were 8 µg/mL (≈ 26.1 µM), 0.25 µg/mL (≈ 0.816 µM) and 2 µg/mL (≈ 6.53 µM), respectively.
